According to ChEMBL document CHEMBL4665800, “Biased Agonism at Nociceptin/Orphanin FQ Receptors: A Structure Activity Study on N/OFQ(1-13)-NH” (J Med Chem, 2020):
Starred links: 1 amine or outer side, 2 acyl side, 3 side chain; linkers in the order of their positions; H or OH if unused. Positions of bridges follow the written chain, without caps; N, C: chain ends. Non-standard residues stand in square brackets, D forms with d. Residues, ends and D or L forms follow the SMILES beside them. Chains are numbered I, II in the order given. *: point of attachment. X1 = CCCCCCCCCCCCCCCC(=O)NCCCN1C(=O)CC(*)C1=O; X2 = O=C1CC([*:1])C(=O)N1CCCC(=O)[*:2]; Ac5c = NC1(C(=O)O)CCCC1; Ac3c = NC1(C(=O)O)CC1; Aib = CC(C)(N)C(=O)O

Columns and labels:
Nociceptin receptor [1] = target: T1, Nociceptin receptor (Homo sapiens, UniProt P41146); test: Agonist activity at NOP (unknown origin) expressed in HEK293 cell membranes co-expressing Gbeta1-RGFP protein assessed as induction of G protein activation incubated for 15 mins by BRET assay; type: cell-based
T1 sequence (P41146 whole entry): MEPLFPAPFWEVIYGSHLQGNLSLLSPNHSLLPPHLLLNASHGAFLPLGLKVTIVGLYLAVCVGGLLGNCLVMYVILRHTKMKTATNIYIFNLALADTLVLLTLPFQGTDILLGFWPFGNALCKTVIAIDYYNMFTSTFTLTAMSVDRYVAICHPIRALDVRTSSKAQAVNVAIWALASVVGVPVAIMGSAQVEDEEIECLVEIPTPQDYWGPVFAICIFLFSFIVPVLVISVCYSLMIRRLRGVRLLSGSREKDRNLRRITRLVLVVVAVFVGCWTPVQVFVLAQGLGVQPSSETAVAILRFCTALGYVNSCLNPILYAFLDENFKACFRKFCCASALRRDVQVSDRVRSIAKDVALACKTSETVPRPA
Method in brief: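 Membranes (3 μg protein) from HEK293 cells stably co-expressing NOP-RLuc and Gβ1-RGFP, in DPBS. Coelenterazine 5 μM final; ligands in PBS–BSA 0.01%. BRET ratio (RGFP 510 nm / RLuc 460 nm) read 15 min after agonist, room temperature. Values are vehicle-subtracted stimulated BRET ratio. Mean of five experiments in duplicate.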

Nociceptin receptor [2] = target: T1, Nociceptin receptor; test: Agonist activity at NOP (unknown origin) […] assessed as induction of beta-arrestin2 activation incubated for 15 mins by BRET assay; type: cell-based, HEK293
Nociceptin receptor [3] = target: T1, Nociceptin receptor; test: Bias factor, selectivity for agonist activity at NOP (unknown origin) expressed in HEK293 cell membranes co-expressing beta-arrestin2-RGFP protein assessed as induction of beta-arrestin2 activation to agonist activity at NOP (unknown origin) expressed in HEK293 cell membranes co-expressing Gbeta1-RGFP protein assessed as induction of G protein activation; type: cell-based
Method in brief: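 Concentration–response curves in the NOP G protein and β-arrestin 2 BRET assays were fitted to the Black–Leff operational model. Mean of at least five experiments with 95% confidence limits.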

Compound | EC50 (Nociceptin receptor [1]) [nM] | EC50 (Nociceptin receptor [2]) [nM] | Selectivity Index (Nociceptin receptor [3])
C[C@H](NC(=O)CNC(=O)[C@@H](NC(=O)[C@H](Cc1ccccc1)NC(=O)CNC(=O)CNC(=O)[C@@H](N)Cc1ccccc1)[C@@H](C)O)C(=O)N[C@@H](CCCNC(=N)N)C(=O)N[C@@H](CCCCN)C(=O)N[C@@H](CO)C(=O)N[C@@H](C)C(=O)N[C@@H](CCCNC(=N)N)C(=O)N[C@@H](CCCCN)C(=O)N[C@@H](CSC1CC(=O)N(CCCC(=O)N[C@@H](CCCCN)C(=O)N[C@@H](CCCCN)C(=O)N[C@@H](CCCCN)C(=O)N[C@@H](CCCCN)C(=O)N[C@@H](CCCCN)C(=O)N[C@@H](CCCCN)C(N)=O)C1=O)C(N)=O (stereo partly specified) | 0.0871 | 6.03 | 0.83
CCCCCCCCCCCCCCCC(=O)NCCCN1C(=O)CC(SC[C@H](NC(=O)[C@H](CCCCN)NC(=O)[C@H](CCCNC(=N)N)NC(=O)[C@H](C)NC(=O)CNC(=O)[C@@H](NC(=O)[C@H](Cc2ccccc2)NC(=O)CNC(=O)CNC(=O)[C@@H](N)Cc2ccccc2)[C@@H](C)O)C(=O)N[C@@H](C)C(=O)N[C@@H](CCCNC(=N)N)C(=O)N[C@@H](CCCCN)C(N)=O)C1=O (stereo partly specified) (H-FGGFTGARKC(X1)ARK-NH2) | 0.288 | 19.1 | 0.91
CCCCCCCCCCCCCCCC(=O)NCCCN1C(=O)CC(SC[C@H](NC(=O)[C@H](C)NC(=O)[C@H](CO)NC(=O)[C@H](CCCCN)NC(=O)[C@H](CCCNC(=N)N)NC(=O)[C@H](C)NC(=O)CNC(=O)[C@@H](NC(=O)[C@H](Cc2ccccc2)NC(=O)CNC(=O)CNC(=O)[C@@H](N)Cc2ccccc2)[C@@H](C)O)C(=O)N[C@@H](CCCCN)C(N)=O)C1=O (stereo partly specified) (H-FGGFTGARKSAC(X1)K-NH2) | 0.525 | 22.4 | 
CCCCCCCCCCCCCCCC(=O)NCCCN1C(=O)CC(SC[C@H](NC(=O)[C@H](CCCNC(=N)N)NC(=O)[C@H](C)NC(=O)[C@H](CO)NC(=O)[C@H](CCCCN)NC(=O)[C@H](CCCNC(=N)N)NC(=O)[C@H](C)NC(=O)CNC(=O)[C@@H](NC(=O)[C@H](Cc2ccccc2)NC(=O)CNC(=O)CNC(=O)[C@@H](N)Cc2ccccc2)[C@@H](C)O)C(N)=O)C1=O (stereo partly specified) (H-FGGFTGARKSARC(X1)-NH2) | 1.26 | 55 | 0.7
CCCCCCCCCCCCCCCC(=O)NCCCN1C(=O)CC(SC[C@H](NC(=O)[C@H](CO)NC(=O)[C@H](CCCCN)NC(=O)[C@H](CCCNC(=N)N)NC(=O)[C@H](C)NC(=O)CNC(=O)[C@@H](NC(=O)[C@H](Cc2ccccc2)NC(=O)CNC(=O)CNC(=O)[C@@H](N)Cc2ccccc2)[C@@H](C)O)C(=O)N[C@@H](CCCNC(=N)N)C(=O)N[C@@H](CCCCN)C(N)=O)C1=O (stereo partly specified) (H-FGGFTGARKSC(X1)RK-NH2) | 0.437 | 34.7 | 1.11
C[C@H](NC(=O)CNC(=O)[C@@H](NC(=O)[C@H](Cc1ccccc1)NC(=O)CNC(=O)CNC(=O)[C@@H](N)Cc1ccccc1)[C@@H](C)O)C(=O)N[C@@H](CCCNC(=N)N)C(=O)N[C@@H](CCCCN)C(=O)N[C@@H](CO)C(=O)NC1(C(=O)N[C@@H](CCCNC(=N)N)C(=O)N[C@@H](CCCCN)C(N)=O)CCCC1 (H-FGGFTGARKS[Ac5c]RK-NH2) |  |  | 0.31
C[C@H](NC(=O)CNC(=O)[C@@H](NC(=O)[C@H](Cc1ccccc1)NC(=O)CNC(=O)CNC(=O)[C@@H](N)Cc1ccccc1)[C@@H](C)O)C(=O)N[C@@H](CCCNC(=N)N)C(=O)N[C@@H](CCCCN)C(=O)N[C@@H](CO)C(=O)NC(C)(C)C(=O)N[C@@H](CCCNC(=N)N)C(=O)N[C@@H](CCCCN)C(N)=O (H-FGGFTGARKS[Aib]RK-NH2) |  |  | 0.29
C[C@H](NC(=O)[C@H](CO)NC(=O)[C@H](CCCCN)NC(=O)[C@H](CCCNC(=N)N)NC(=O)C1(NC(=O)CNC(=O)[C@@H](NC(=O)[C@H](Cc2ccccc2)NC(=O)CNC(=O)CNC(=O)[C@@H](N)Cc2ccccc2)[C@@H](C)O)CC1)C(=O)N[C@@H](CCCNC(=N)N)C(=O)N[C@@H](CCCCN)C(N)=O (H-FGGFTG[Ac3c]RKSARK-NH2) |  |  | 0.4
C[C@H](NC(=O)[C@H](CO)NC(=O)[C@H](CCCCN)NC(=O)[C@H](CCCNC(=N)N)NC(=O)C1(NC(=O)CNC(=O)[C@@H](NC(=O)[C@H](Cc2ccccc2)NC(=O)CNC(=O)CNC(=O)[C@@H](N)Cc2ccccc2)[C@@H](C)O)CCCC1)C(=O)N[C@@H](CCCNC(=N)N)C(=O)N[C@@H](CCCCN)C(N)=O (H-FGGFTG[Ac5c]RKSARK-NH2) |  |  | 0.08
C[C@H](NC(=O)CCCN1C(=O)CC(SC[C@H](NC(=O)[C@H](CCCCN)NC(=O)[C@H](CCCNC(=N)N)NC(=O)[C@H](C)NC(=O)[C@H](CO)NC(=O)[C@H](CCCCN)NC(=O)[C@H](CCCNC(=N)N)NC(=O)[C@H](C)NC(=O)CNC(=O)[C@@H](NC(=O)[C@H](Cc2ccccc2)NC(=O)CNC(=O)CNC(=O)[C@@H](N)Cc2ccccc2)[C@@H](C)O)C(N)=O)C1=O)C(=O)N[C@@H](CC(=O)O)C(=O)N[C@@H](C)C(=O)N[C@@H](CC(=O)O)C(=O)N[C@@H](C)C(=O)N[C@@H](CC(=O)O)C(=O)N[C@@H](C)C(=O)N[C@@H](CC(=O)O)C(=O)N[C@@H](C)C(=O)N[C@@H](CC(=O)O)C(=O)N[C@@H](C)C(=O)N[C@@H](CC(=O)O)C(N)=O (stereo partly specified) (I: H-FGGFTGARKSARKC-NH2 / II: ADADADADADAD-NH2; linker I:14-II:N via X2) | 24 | 93.3 | 0.51
C[C@H](NC(=O)CCCN1C(=O)CC(SC[C@H](NC(=O)[C@H](CCCCN)NC(=O)[C@H](CCCNC(=N)N)NC(=O)[C@H](C)NC(=O)[C@H](CO)NC(=O)[C@H](CCCCN)NC(=O)[C@H](CCCNC(=N)N)NC(=O)[C@H](C)NC(=O)CNC(=O)[C@@H](NC(=O)[C@H](Cc2ccccc2)NC(=O)CNC(=O)CNC(=O)[C@@H](N)Cc2ccccc2)[C@@H](C)O)C(N)=O)C1=O)C(=O)N[C@@H](Cc1cnc[nH]1)C(=O)N[C@@H](C)C(=O)N[C@@H](Cc1cnc[nH]1)C(=O)N[C@@H](C)C(=O)N[C@@H](Cc1cnc[nH]1)C(=O)N[C@@H](C)C(=O)N[C@@H](Cc1cnc[nH]1)C(=O)N[C@@H](C)C(=O)N[C@@H](Cc1cnc[nH]1)C(=O)N[C@@H](C)C(=O)N[C@@H](Cc1cnc[nH]1)C(N)=O (stereo partly specified) (I: H-FGGFTGARKSARKC-NH2 / II: AHAHAHAHAHAH-NH2; linker I:14-II:N via X2) | 7.94 | 9.33 | -0.05
C[C@H](NC(=O)CCCN1C(=O)CC(SC[C@H](NC(=O)[C@H](CCCCN)NC(=O)[C@H](CCCNC(=N)N)NC(=O)[C@H](C)NC(=O)[C@H](CO)NC(=O)[C@H](CCCCN)NC(=O)[C@H](CCCNC(=N)N)NC(=O)[C@H](C)NC(=O)CNC(=O)[C@@H](NC(=O)[C@H](Cc2ccccc2)NC(=O)CNC(=O)CNC(=O)[C@@H](N)Cc2ccccc2)[C@@H](C)O)C(N)=O)C1=O)C(=O)N[C@@H](CCCCN)C(=O)N[C@@H](C)C(=O)N[C@@H](CCCCN)C(=O)N[C@@H](C)C(=O)N[C@@H](CCCCN)C(=O)N[C@@H](C)C(=O)N[C@@H](CCCCN)C(=O)N[C@@H](C)C(=O)N[C@@H](CCCCN)C(=O)N[C@@H](C)C(=O)N[C@@H](CCCCN)C(N)=O (stereo partly specified) (I: H-FGGFTGARKSARKC-NH2 / II: AKAKAKAKAKAK-NH2; linker I:14-II:N via X2) | 0.794 | 17.4 | 1.18
C[C@H](NC(=O)CNC(=O)[C@@H](NC(=O)[C@H](Cc1ccccc1)NC(=O)CNC(=O)CNC(=O)[C@@H](N)Cc1ccccc1)[C@@H](C)O)C(=O)N[C@@H](CCCNC(=N)N)C(=O)N[C@@H](CCCCN)C(=O)N[C@@H](CO)C(=O)N[C@@H](C)C(=O)N[C@@H](CCCNC(=N)N)C(=O)N[C@@H](CCCCN)C(=O)N[C@@H](CSC1CC(=O)N(CCCC(=O)NCC(=O)N[C@@H](CC(=O)O)C(=O)NCC(=O)N[C@@H](CC(=O)O)C(=O)NCC(=O)N[C@@H](CC(=O)O)C(=O)NCC(=O)N[C@@H](CC(=O)O)C(=O)NCC(=O)N[C@@H](CC(=O)O)C(=O)NCC(=O)N[C@@H](CC(=O)O)C(N)=O)C1=O)C(N)=O (stereo partly specified) (I: H-FGGFTGARKSARKC-NH2 / II: GDGDGDGDGDGD-NH2; linker I:14-II:N via X2) | 17.8 | 49 | 0.81
C[C@H](NC(=O)CNC(=O)[C@@H](NC(=O)[C@H](Cc1ccccc1)NC(=O)CNC(=O)CNC(=O)[C@@H](N)Cc1ccccc1)[C@@H](C)O)C(=O)N[C@@H](CCCNC(=N)N)C(=O)N[C@@H](CCCCN)C(=O)N[C@@H](CO)C(=O)N[C@@H](C)C(=O)N[C@@H](CCCNC(=N)N)C(=O)N[C@@H](CCCCN)C(=O)N[C@@H](CSC1CC(=O)N(CCCC(=O)NCC(=O)N[C@@H](Cc2cnc[nH]2)C(=O)NCC(=O)N[C@@H](Cc2cnc[nH]2)C(=O)NCC(=O)N[C@@H](Cc2cnc[nH]2)C(=O)NCC(=O)N[C@@H](Cc2cnc[nH]2)C(=O)NCC(=O)N[C@@H](Cc2cnc[nH]2)C(=O)NCC(=O)N[C@@H](Cc2cnc[nH]2)C(N)=O)C1=O)C(N)=O (stereo partly specified) (I: H-FGGFTGARKSARKC-NH2 / II: GHGHGHGHGHGH-NH2; linker I:14-II:N via X2) | 4.27 | 12.6 | 0.17
C[C@H](NC(=O)CNC(=O)[C@@H](NC(=O)[C@H](Cc1ccccc1)NC(=O)CNC(=O)CNC(=O)[C@@H](N)Cc1ccccc1)[C@@H](C)O)C(=O)N[C@@H](CCCNC(=N)N)C(=O)N[C@@H](CCCCN)C(=O)N[C@@H](CO)C(=O)N[C@@H](C)C(=O)N[C@@H](CCCNC(=N)N)C(=O)N[C@@H](CCCCN)C(=O)N[C@@H](CSC1CC(=O)N(CCCC(=O)NCC(=O)N[C@@H](CCCCN)C(=O)NCC(=O)N[C@@H](CCCCN)C(=O)NCC(=O)N[C@@H](CCCCN)C(=O)NCC(=O)N[C@@H](CCCCN)C(=O)NCC(=O)N[C@@H](CCCCN)C(=O)NCC(=O)N[C@@H](CCCCN)C(N)=O)C1=O)C(N)=O (stereo partly specified) (I: H-FGGFTGARKSARKC-NH2 / II: GKGKGKGKGKGK-NH2; linker I:14-II:N via X2) | 1.1 | 14.5 | 1.11
H-FGAFTGARKSARK-NH2 | 13.2 | 28.8 | -0.21
H-FGGFNGARKSARK-NH2 | 9.33 | 27.5 | 
